# Assay results gathered from unrelated publications.
# Lines come from different studies, so protocols differ.
# TEC: Tyrosine-protein kinase Tec (TEC, Homo sapiens, UniProt P42680)
# TEC phosphorylated: Tyrosine-protein kinase Tec, phosphorylated (TEC, Homo sapiens, UniProt P42680)
SMILES,target,assay,setting,endpoint,result
CNC(=O)c1cc(Oc2ccc(NC(=O)Nc3ccc(Cl)c(C(F)(F)F)c3)cc2)ccn1,TEC,cell-free assay,0.5 µM,remaining signal,101%
CN(C)C(=O)Cn1cc(-c2nc(C3(c4ccc(-c5cnc(N)nc5)cc4)CC3)no2)cn1,TEC,"binding, competition with immobilised ligand",1 µM,remaining binding,93%
N#CCCc1ccc2c(c1)-c1[nH]c3ccc([N+](=O)[O-])cc3c1CC(=O)N2,TEC,cell-free assay,0.5 µM,remaining signal,120%
CCCOc1ccc(OC)c(F)c1C(=O)c1ccc(C(=O)N[C@@H]2CNC[C@H]2NC(=O)c2ccc3[nH]ncc3c2)cc1,TEC phosphorylated,"enzyme activity, inhibitor",10 µM,remaining activity,50%
CCN(CC)c1ccc(C2=NNC(=O)CC2C)cc1[N+](=O)[O-] (centres unmarked),TEC phosphorylated,"enzyme activity, inhibitor",10 µM,remaining activity,64%
CC(=O)N1CCC(c2ccc(C(=O)NC3=NCCN3)cc2C(F)(F)F)CC1,TEC,"binding, competition with immobilised ligand",1 µM,remaining binding,100%
COc1cc(Cl)c(C(=O)N[C@@H](CN[C@H]2CC[C@@H](N)CC2)Cc2ccc(C#N)cc2)cc1-c1ccc(CN[C@H](C)c2ccc(C)cc2)o1,TEC phosphorylated,"enzyme activity, inhibitor",1 µM,remaining activity,90%
CN1CC(Oc2cnc(C#N)cc2-c2ccn3nc(NC(=O)C4CC4)cc3c2)C1,TEC phosphorylated,"enzyme activity, inhibitor",1 µM,inhibition,25%
c1nc2c(Nc3ccc4c(c3)OCCO4)nc(Nc3ccc4c(c3)OCCO4)nc2[nH]1,TEC,"enzyme activity, inhibitor",10 µM,activity vs control,2.5%
CCCS(=O)(=O)Nc1ccc(F)c(C(=O)c2c[nH]c3ncc(-c4ccc(Cl)cc4)cc23)c1F,TEC,"enzyme activity, inhibitor",1 µM,inhibition,< 10%
CC(C)(C)c1nc(-c2cccc(NS(=O)(=O)c3c(F)cccc3F)c2F)c(-c2ccnc(N)n2)s1,TEC,"enzyme activity, inhibitor, radiometric",1 µM,remaining activity,87%
Nc1c(C(=O)NCc2ccc(C(=O)NCCCC3CCCCC3)cc2)cnn1-c1ccccc1,TEC,"cell-free assay, competition with immobilised ligand",0.1 µM,remaining binding,100%
CCOc1cc(-c2nncn2C)ccc1Nc1ncc2cc(C)nc(NCC(C)(C)C)c2n1,TEC,"cell-free assay, TR-FRET",1 µM,inhibition,≤ 15%
CCCOc1ccc([C@@H]2[C@@H](C(=O)O)[C@H](c3ccc4c(c3)OCO4)CN2CC(=O)Nc2c(CC)cccc2CC)cc1,TEC,"binding, competition with immobilised ligand",1 µM,remaining binding,96%
O=C1Nc2ccc(Cl)cc2C1=Cc1cc(Cl)c(O)c(Cl)c1,TEC,cell-free assay,0.5 µM,remaining signal,109%
CC/C(=N\NC(=O)NCc1cccc(O)c1)c1ccc(O)c(C)c1O,TEC,"enzyme activity, inhibitor",0.1 µM,inhibition,0.2%
C[C@@H]1CN(c2cc(-c3nn(C)c4ccc(OC5(C)CC5)cc34)ncn2)C[C@H](C)O1,TEC,"cell-free assay, competition with immobilised ligand",1 µM,remaining binding,100%
O=C(Nc1cnn(-c2csc(C(=O)NC3COC3)c2)c1)Nc1ccccc1Cl,TEC,"enzyme activity, inhibitor",5 µM,remaining activity,97.2%
CC(=O)C1=C(C)N(c2cccc(C(F)(F)F)c2)C(=O)N[C@@H]1c1ccc(C#N)nc1,TEC,"binding, competition with immobilised ligand",1 µM,remaining binding,100%
CC(C)[C@H](NC(=O)c1cc(-c2cnn3cc(-c4ccc(OCCN5CCCCC5)cc4)cnc23)cs1)C(F)(F)F,TEC,"enzyme activity, inhibitor, radiometric",15 nM,inhibition,0%
